Reference: ChEMBL document CHEMBL5325503, “Structure Guided Design, Synthesis, and Biological Evaluation of Oxetane-Containing Indole Analogues” (Bioorg Med Chem, 2023)
Active and inactive are the calls of the source. The calls are words filed in the database; no cut-off is given here.

Legend:
MCF7 [1] = experiment: Cytotoxicity against human MCF7 cells assessed as inhibition of cell growth incubated for 96 hrs by SRB assay; conditions: MCF7, 96 h
Tubulin = Tubulin (Bos taurus, UniProt Q6B856+Q862L2+Q862F3); experiment: Inhibition of bovine brain tubulin polymerization preincubated for 15 mins followed by GTP addition and measured after 20 mins by turbidimetric analysis
Summary of the method: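 Mixtures (0.25 mL final) held 10 μM (1 mg/mL) bovine brain tubulin, 0.8 M monosodium glutamate pH 6.6, 4% DMSO and compound. Preincubated 15 min at 30 °C without GTP, chilled to 0 °C, then GTP added to 0.1 mM final. Warmed to 30 °C, turbidity followed at 350 nm for 20 min. IC50 = concentration halving polymerization extent at 20 min.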

PANC-1 [2] = experiment: Cytotoxicity against human PANC-1 cells assessed as inhibition of cell growth incubated for 48 hrs by SRB assay; type: functional, cell-based; conditions: PANC-1, 48 h
Summary of the method: (§1)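 Seeded at 12,000 cells/well in triplicate and grown 24 h at 37 °C, 5% CO2 in high-glucose DMEM with 10% FBS and 30 μg/mL gentamicin. Serial dilutions in medium from 10 mg/mL DMSO stocks, 48 h exposure. Fixed with TCA (6% final), SRB-stained, dye solubilized in 10 mM Tris, A530.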

MDA-MB-231 = experiment: Cytotoxicity against human MDA-MB-231 cells assessed as inhibition of cell growth incubated for 48 hrs by SRB assay; type: functional, cell-based; conditions: MDA-MB-231, 48 h
Summary of the method: as §1

PANC-1 [3] = experiment: Inhibition of cell migration in human PANC-1 cells at 0.5 uM incubated for 1 to 40 hrs by scratch wound healing assay; type: functional, cell-based; conditions: time 1-40 hrs
Summary of the method: (§2)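 About 1 × 10^5 cells seeded per well of a 6-well plate in DMEM with 10% heat-inactivated FBS and 30 μg/mL gentamicin at 37 °C, 5% CO2. Grown to 70–80% confluency, scratched with a 10 μL pipette tip, medium replaced. Two wells per condition at 0.5 or 1 μM, DMSO ≤0.2% final, with two control wells. Gap imaged by automated microscopy (4X) over 48 h.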

PANC-1 [4] = experiment: Inhibition of cell migration in human PANC-1 cells at 1 uM incubated at 40 hrs by scratch wound healing assay; type: functional, cell-based
Summary of the method: as §2

PANC-1 [5] = experiment: Inhibition of cell migration in human PANC-1 cells at 0.5 to 1 uM incubated for 48 hrs by scratch wound healing assay; type: functional, cell-based; conditions: dose 0.5-1 µM
Summary of the method: as §2

MCF7 [6] = experiment: Cytotoxicity against human MCF7 cells assessed as inhibition of cell growth incubated for 48 hrs by SRB assay; type: functional, cell-based; conditions: MCF7, 48 h

Row | SMILES | IC50 (MCF7 [1]) | IC50 (Tubulin) | IC50 (PANC-1 [2]) | IC50 (MDA-MB-231) | inhibition (PANC-1 [3]) | inhibition (PANC-1 [4]) | inhibition (PANC-1 [5]) | IC50 (MCF7 [6])
1 | COc1ccc2[nH]c(-c3ccc(C)cc3)c(C3(c4cc(OC)c(OC)c(OC)c4)COC3)c2c1 | > 5000 nM | > 20000 nM | – | – | – | – | – | –
2 | COc1cc(C2(c3c(-c4ccc(C)cc4)[nH]c4cc(Cl)ccc34)COC2)cc(OC)c1OC | 2700 nM | > 20000 nM | – | – | – | – | – | –
3 | COc1ccc2[nH]c(-c3ccccc3)c(C3(c4cc(OC)c(OC)c(OC)c4)COC3)c2c1 | 3200 nM | > 20000 nM | – | – | – | – | – | –
4 | COc1cc(C2(c3c(-c4ccccc4)[nH]c4cc(Cl)ccc34)COC2)cc(OC)c1OC | 840 nM | > 20000 nM | 1100 nM | 2200 nM | – | – | – | –
5 | COc1cc(C2(c3c(-c4ccccc4)[nH]c4ccccc34)COC2)cc(OC)c1OC | > 5000 nM | > 20000 nM | – | – | – | – | – | –
6 | COc1cc(C2(c3c(-c4ccc(C)cc4)[nH]c4ccccc34)COC2)cc(OC)c1OC | > 5000 nM | > 20000 nM | – | – | – | – | – | –
7 | COc1cc(C2(c3c(-c4ccccc4)[nH]c4c(OC)cccc34)COC2)cc(OC)c1OC | 780 nM | > 20000 nM | 440 nM | 3000 nM | Active | Active | Active | –
8 | COc1cc(C2(c3c(-c4ccccc4)[nH]c4cc(Br)ccc34)COC2)cc(OC)c1OC | 470 nM | > 20000 nM | 430 nM | 1900 nM | Active | Active | Active | –
9 | COc1cccc(-c2[nH]c3ccccc3c2C2(c3cc(OC)c(OC)c(OC)c3)COC2)c1 | 4800 nM | > 20000 nM | – | – | – | – | – | –
10 | COc1ccc2c(C3(c4cc(OC)c(OC)c(OC)c4)COC3)c(-c3ccc(OC)c(O)c3)[nH]c2c1 | – | > 20000 nM | – | – | – | – | – | 1600 nM
11 | COc1cc(C2(c3c(-c4ccccc4)[nH]c4ccc(Br)cc34)COC2)cc(OC)c1OC | 2200 nM | > 20000 nM | – | – | – | – | – | –
12 | COc1ccc(-c2[nH]c3ccccc3c2C2(c3cc(OC)c(OC)c(OC)c3)COC2)cc1 | > 5000 nM | > 20000 nM | – | – | – | – | – | –
13 | COc1ccc(-c2[nH]c3cc(Cl)ccc3c2C2(c3cc(OC)c(OC)c(OC)c3)COC2)cc1 | – | > 20000 nM | – | – | – | – | – | 3700 nM
14 | COc1cc(C2(c3c(-c4ccc(C)cc4)[nH]c4cc(Br)ccc34)COC2)cc(OC)c1OC | 1700 nM | > 20000 nM | – | – | – | – | – | –
